ChEMBL document CHEMBL1649314, “Experimental murine scedosporiosis: histopathology and azole treatment” (2010)
Values after ≈ are worked out from the molar mass of the structure shown. Active and inactive are the calls of the source. The calls are words filed in the database; no cut-off is given here.

Assays:
Scedosporium aurantiacum [1] = assay: Antifungal activity against Scedosporium aurantiacum IHEM 15458 infected in immunosuppressed OF1 mouse assessed as reduction in kidney fungal burden at 20 mg/kg, po BID administered 24 hrs postinfection for 10 days measured after 20 days; format: functional, organism-based; set-up: dose 20 mg/kg
Scedosporium apiospermum [2] = assay: Antifungal activity against Scedosporium apiospermum IHEM 14464 infected in immunosuppressed OF1 mouse assessed as reduction in kidney fungal burden at 40 mg/kg, po BID administered 24 hrs postinfection for 10 days measured after 20 days; format: functional, organism-based; set-up: dose 40 mg/kg
Scedosporium aurantiacum [3] = assay: Antifungal activity against Scedosporium aurantiacum IHEM 15458 infected in immunosuppressed OF1 mouse assessed as reduction in kidney fungal burden at 40 mg/kg, po BID administered 24 hrs postinfection for 10 days measured after 20 days; format: functional, organism-based; set-up: dose 40 mg/kg
Scedosporium aurantiacum [4] = assay: Antifungal activity against Scedosporium aurantiacum CBS 116910 infected in immunosuppressed OF1 mouse assessed as reduction in brain fungal burden at 20 mg/kg, po BID administered 24 hrs postinfection for 10 days measured after 20 days; format: functional, organism-based; set-up: dose 20 mg/kg
Scedosporium boydii [5] = assay: Antifungal activity against Scedosporium boydii FMR 8627 infected in immunosuppressed OF1 mouse assessed as reduction in kidney fungal burden at 40 mg/kg, po BID administered 24 hrs postinfection for 10 days measured after 20 days; format: functional, organism-based; set-up: dose 40 mg/kg
[6] = Antifungal activity against Scedosporium aurantiacum CBS 116910 infected in immunosuppressed OF1 mouse assessed as prolonged survival of mouse at 20 mg/kg, po BID administered 24 hrs postinfection for 10 days measured after 20 days; format: functional, organism-based; set-up: dose 20 mg/kg
Outline: (§1)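 Male OF1 mice, groups of 10, immunosuppressed 1 day before infection with cyclophosphamide 200 mg/kg i.p. plus 5-fluorouracil 150 mg/kg i.v. Infected i.v. via tail vein with 1 × 10^4 CFU in 0.2 ml saline. Oral treatment began 24 h post-challenge for 10 days. Mice checked daily for 20 days. Survival by Kaplan-Meier, compared by log rank test.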

Scedosporium boydii [7] = assay: Antifungal activity against Scedosporium boydii FMR 6694 infected in immunosuppressed OF1 mouse assessed as prolonged survival of mouse at 40 mg/kg, po BID administered 24 hrs postinfection for 10 days measured after 20 days; format: functional, organism-based; set-up: dose 40 mg/kg
Scedosporium apiospermum [8] = assay: Antifungal activity against Scedosporium apiospermum CBS 117407 infected in immunosuppressed OF1 mouse assessed as prolonged survival of mouse at 20 mg/kg, po BID administered 24 hrs postinfection for 10 days measured after 20 days; format: functional, organism-based; set-up: dose 20 mg/kg; outline: as §1
Scedosporium apiospermum [9] = assay: Antifungal activity against Scedosporium apiospermum CBS 117407 infected in immunosuppressed OF1 mouse assessed as reduction in brain fungal burden at 20 mg/kg, po BID administered 24 hrs postinfection for 10 days measured after 20 days; format: functional, organism-based; set-up: dose 20 mg/kg
Scedosporium aurantiacum [10] = assay: Antifungal activity against Scedosporium aurantiacum IHEM 15458 infected in immunosuppressed OF1 mouse assessed as reduction in brain fungal burden at 20 mg/kg, po BID administered 24 hrs postinfection for 10 days measured after 20 days; format: functional, organism-based; set-up: dose 20 mg/kg
Scedosporium boydii [11] = assay: Antifungal activity against Scedosporium boydii FMR 8627 by broth dilution method; format: functional
Scedosporium apiospermum [12] = assay: Antifungal activity against Scedosporium apiospermum CBS 117407 infected in immunosuppressed OF1 mouse assessed as reduction in kidney fungal burden at 20 mg/kg, po BID administered 24 hrs postinfection for 10 days measured after 20 days; format: functional, organism-based; set-up: dose 20 mg/kg
Scedosporium boydii [13] = assay: Antifungal activity against Scedosporium boydii FMR 6694 infected in immunosuppressed OF1 mouse assessed as reduction in kidney fungal burden at 40 mg/kg, po BID administered 24 hrs postinfection for 10 days measured after 20 days; format: functional, organism-based; set-up: dose 40 mg/kg
Scedosporium apiospermum [14] = assay: Antifungal activity against Scedosporium apiospermum CBS 117407 infected in immunosuppressed OF1 mouse assessed as reduction in kidney fungal burden at 40 mg/kg, po BID administered 24 hrs postinfection for 10 days measured after 20 days; format: functional, organism-based; set-up: dose 40 mg/kg
Scedosporium boydii [15] = assay: Antifungal activity against Scedosporium boydii FMR 8627 infected in immunosuppressed OF1 mouse assessed as reduction in kidney fungal burden at 20 mg/kg, po BID administered 24 hrs postinfection for 10 days measured after 20 days; format: functional, organism-based; set-up: dose 20 mg/kg
Scedosporium boydii [16] = assay: Antifungal activity against Scedosporium boydii FMR 8627 infected in immunosuppressed OF1 mouse assessed as reduction in brain fungal burden at 20 mg/kg, po BID administered 24 hrs postinfection for 10 days measured after 20 days; format: functional, organism-based; set-up: dose 20 mg/kg
Scedosporium apiospermum [17] = assay: Antifungal activity against Scedosporium apiospermum CBS 117407 infected in immunosuppressed OF1 mouse assessed as prolonged survival of mouse at 40 mg/kg, po BID administered 24 hrs postinfection for 10 days measured after 20 days; format: functional, organism-based; set-up: dose 40 mg/kg
[18] = Antifungal activity against Scedosporium aurantiacum IHEM 15458 by broth dilution method; format: functional
Scedosporium apiospermum [19] = assay: Antifungal activity against Scedosporium apiospermum IHEM 14464 infected in immunosuppressed OF1 mouse assessed as reduction in brain fungal burden at 20 mg/kg, po BID administered 24 hrs postinfection for 10 days measured after 20 days; format: functional, organism-based; set-up: dose 20 mg/kg
Scedosporium apiospermum [20] = assay: Antifungal activity against Scedosporium apiospermum IHEM 14464 infected in immunosuppressed OF1 mouse assessed as reduction in kidney fungal burden at 20 mg/kg, po BID administered 24 hrs postinfection for 10 days measured after 20 days; format: functional, organism-based; set-up: dose 20 mg/kg
[21] = Antifungal activity against Scedosporium aurantiacum CBS 116910 infected in immunosuppressed OF1 mouse assessed as prolonged survival of mouse at 40 mg/kg, po BID administered 24 hrs postinfection for 10 days measured after 20 days; format: functional, organism-based; set-up: dose 40 mg/kg
Scedosporium aurantiacum [22] = assay: Antifungal activity against Scedosporium aurantiacum CBS 116910 infected in immunosuppressed OF1 mouse assessed as reduction in kidney fungal burden at 20 mg/kg, po BID administered 24 hrs postinfection for 10 days measured after 20 days; format: functional, organism-based; set-up: dose 20 mg/kg
Scedosporium boydii [23] = assay: Antifungal activity against Scedosporium boydii FMR 6694 by broth dilution method; format: functional
[24] = Antifungal activity against Scedosporium aurantiacum CBS 116910 by broth dilution method; format: functional
Scedosporium boydii [25] = assay: Antifungal activity against Scedosporium boydii FMR 8627 infected in immunosuppressed OF1 mouse assessed as prolonged survival of mouse at 20 mg/kg, po BID administered 24 hrs postinfection for 10 days measured after 20 days; format: functional, organism-based; set-up: dose 20 mg/kg
Outline: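 Male OF1 mice were immunosuppressed 1 day before infection with cyclophosphamide 200 mg/kg i.p. plus 5-fluorouracil 150 mg/kg i.v. They were infected i.v. via a lateral tail vein with 1 × 10^4 CFU/mouse in 0.2 ml saline. Oral dosing was 10 or 20 mg/kg twice daily, or 20 or 40 mg/kg once daily (those mice and controls drank grapefruit juice from day −3). Dosing ran 24 h post-challenge for 10 days; 10 mice/group; observed daily to day 20; Kaplan-Meier with log rank test.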

Scedosporium boydii [26] = assay: Antifungal activity against Scedosporium boydii FMR 6694 infected in immunosuppressed OF1 mouse assessed as prolonged survival of mouse at 20 mg/kg, po BID administered 24 hrs postinfection for 10 days measured after 20 days; format: functional, organism-based; set-up: dose 20 mg/kg; outline: as §1
[27] = Antifungal activity against Scedosporium aurantiacum IHEM 15458 infected in immunosuppressed OF1 mouse assessed as prolonged survival of mouse at 40 mg/kg, po BID administered 24 hrs postinfection for 10 days measured after 20 days; format: functional, organism-based; set-up: dose 40 mg/kg
Scedosporium apiospermum [28] = assay: Antifungal activity against Scedosporium apiospermum IHEM 14464 by broth dilution method; format: functional
Scedosporium apiospermum [29] = assay: Antifungal activity against Scedosporium apiospermum IHEM 14464 infected in immunosuppressed OF1 mouse assessed as prolonged survival of mouse at 40 mg/kg, po BID administered 24 hrs postinfection for 10 days measured after 20 days; format: functional, organism-based; set-up: dose 40 mg/kg
Scedosporium boydii [30] = assay: Antifungal activity against Scedosporium boydii FMR 6694 infected in immunosuppressed OF1 mouse assessed as reduction in kidney fungal burden at 20 mg/kg, po BID administered 24 hrs postinfection for 10 days measured after 20 days; format: functional, organism-based; set-up: dose 20 mg/kg
Scedosporium apiospermum [31] = assay: Antifungal activity against Scedosporium apiospermum CBS 117407 by broth dilution method; format: functional
[32] = Antifungal activity against Scedosporium aurantiacum IHEM 15458 infected in immunosuppressed OF1 mouse assessed as prolonged survival of mouse at 20 mg/kg, po BID administered 24 hrs postinfection for 10 days measured after 20 days; format: functional, organism-based; set-up: dose 20 mg/kg; outline: as §1
Scedosporium boydii [33] = assay: Antifungal activity against Scedosporium boydii FMR 6694 infected in immunosuppressed OF1 mouse assessed as reduction in brain fungal burden at 20 mg/kg, po BID administered 24 hrs postinfection for 10 days measured after 20 days; format: functional, organism-based; set-up: dose 20 mg/kg
Scedosporium boydii [34] = assay: Antifungal activity against Scedosporium boydii FMR 8627 infected in immunosuppressed OF1 mouse assessed as prolonged survival of mouse at 40 mg/kg, po BID administered 24 hrs postinfection for 10 days measured after 20 days; format: functional, organism-based; set-up: dose 40 mg/kg
Scedosporium aurantiacum [35] = assay: Antifungal activity against Scedosporium aurantiacum CBS 116910 infected in immunosuppressed OF1 mouse assessed as reduction in kidney fungal burden at 40 mg/kg, po BID administered 24 hrs postinfection for 10 days measured after 20 days; format: functional, organism-based; set-up: dose 40 mg/kg
Scedosporium apiospermum [36] = assay: Antifungal activity against Scedosporium apiospermum IHEM 14464 infected in immunosuppressed OF1 mouse assessed as prolonged survival of mouse at 20 mg/kg, po BID administered 24 hrs postinfection for 10 days measured after 20 days; format: functional, organism-based; set-up: dose 20 mg/kg; outline: as §1

C[C@@H](c1ncncc1F)[C@](O)(Cn1cncn1)c1ccc(F)cc1F [VORICONAZOLE]
Activity (Scedosporium aurantiacum [1]): Active | Activity (Scedosporium apiospermum [2]): Active | Activity (Scedosporium aurantiacum [3]): Active | Activity (Scedosporium aurantiacum [4]): Active | Activity (Scedosporium boydii [5]): Active | Activity [6]: Active | Activity (Scedosporium boydii [7]): Active | Activity (Scedosporium apiospermum [8]): Active | Activity (Scedosporium apiospermum [9]): Active | Activity (Scedosporium aurantiacum [10]): Active | MIC (Scedosporium boydii [11]): 0.5 µg/mL (≈ 1.43 µM) | Activity (Scedosporium apiospermum [12]): Active | Activity (Scedosporium boydii [13]): inactive | Activity (Scedosporium apiospermum [14]): Active | Activity (Scedosporium boydii [15]): Active | Activity (Scedosporium boydii [16]): Active | Activity (Scedosporium apiospermum [17]): Active | MIC [18]: 1 µg/mL (≈ 2.86 µM) | Activity (Scedosporium apiospermum [19]): Active | Activity (Scedosporium apiospermum [20]): Active | Activity [21]: Active | Activity (Scedosporium aurantiacum [22]): Active | MIC (Scedosporium boydii [23]): 1 µg/mL (≈ 2.86 µM) | MIC [24]: 32 µg/mL (≈ 91.6 µM) | Activity (Scedosporium boydii [25]): Active | Activity (Scedosporium boydii [26]): Active | Activity [27]: Active | MIC (Scedosporium apiospermum [28]): 0.25 µg/mL (≈ 0.716 µM) | Activity (Scedosporium apiospermum [29]): Active | Activity (Scedosporium boydii [30]): inactive | MIC (Scedosporium apiospermum [31]): 0.5 µg/mL (≈ 1.43 µM) | Activity [32]: Active | Activity (Scedosporium boydii [33]): inactive | Activity (Scedosporium boydii [34]): Active | Activity (Scedosporium aurantiacum [35]): Active | Activity (Scedosporium apiospermum [36]): Active
